Active and inactive are the calls of the source. The rule behind the calls is not given here.
Tests used:
Homo sapiens [1] = species: Homo sapiens; assay: Stabilization of c-Myc G-quadruplex DNA in human Raji cells assessed as downregulation of c-Myc protein level at 1 uM by Western blot method; assay type: cell-based; details: TDE = time-dependent effect
Procedure, shortened: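 Western blot of RAJI cells treated either with 1 μM for 6, 12, 24 and 48 h or with graded concentrations for 6 h. Lysed in 1% NP-40, 50 μg protein/lane on 3–12% SDS-PAGE, nitrocellulose, probed for c-MYC, NM23-H2, GAPDH loading control, HRP secondary with ECL; untreated control, three replicates.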

Raji [2] = assay: Effect on NM23-H2 protein expression in human Raji cells up to 4 uM up to 48 hrs by Western blot method; assay type: functional, cell-based
Procedure, shortened: (§1)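 After compound exposure (12 h for cell-cycle and apoptosis markers), RAJI cells were lysed in 1% NP-40 buffer. Protein at 50 μg per lane was run on 3–12% SDS-PAGE and transferred to nitrocellulose. Blots were probed with primary antibodies (GAPDH as loading reference) and detected with an HRP secondary and enhanced chemiluminescence.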

[3] = Selectivity ratio of Kd for 5'-FAM labeled duplex DNA (unknown origin) to Kd for 5'-FAM labeled c-Myc Pu27 G-quadruplex DNA (unknown origin)
Procedure, shortened: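 MST binding: FAM-Pu27 or FAM-duplex oligo at 10 μM in 10 mM Tris-HCl pH 7.4 with 150 mM KCl, annealed 95 °C 5 min, slow-cooled, held 4 °C overnight. Ligand titrated as a 12-point series, 0–20 μM for G4 or up to 200 μM for duplex. KD fitted with Hill model; three replicates.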

[4] = Stabilization of 5'-FAM/3'-TAMRA labeled c-Myc Pu22 G-quadruplex DNA (unknown origin) assessed as change in melting temperature at 2 uM by FRET assay
Procedure, shortened: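 FRET melting of FAM/TAMRA-labelled FPu22T (0.2 μM) in 10 mM Tris-HCl pH 7.4 with 2 mM KCl, ligand 2 μM, in a real-time PCR machine. Excitation 470 nm, emission 530 nm, read every 1 °C from 37 to 99 °C after 30 s hold at each step; ΔTm versus probe alone.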

Raji [5] = assay: Induction of apoptosis in human Raji cells assessed as upregulation of cleaved caspase-9 expression up to 4 uM after 12 hrs by Western blot method; assay type: functional, cell-based; procedure, shortened: as §1
Raji [6] = assay: Cell cycle arrest in human Raji cells assessed as accumulation at G0/G1 phase after 48 hrs by propidium iodide staining based flow cytometry (reference value: 38.5%); assay type: functional
Raji [7] = assay: Cell cycle arrest in human Raji cells assessed as accumulation at G0/G1 phase after 24 hrs by propidium iodide staining based flow cytometry (reference value: 38.5%); assay type: functional
Raji [8] = assay: Antitumor activity against human Raji cells xenografted in NOD/SCID nude mouse assessed as reduction in tumor volume at 15 mg/kg, ip administered once daily for 2 weeks relative to control; assay type: functional
Procedure, shortened: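 NOD/SCID mice were implanted subcutaneously in the underarm with RAJI cells (5 × 10^6 per 100 μL of RPMI 1640 with 10% serum). Tumours reached […] after 1 week, and mice were then randomised. […] Tumour volume was recorded daily and tumour weight at the end.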

[9] = Inhibition of NM23-H2 binding to 5'-FAM labeled c-Myc Pu27 G-quadruplex DNA (unknown origin) preincubated for 1 hr followed by NM23-H2 addition by electrophoretic mobility shift assay
Procedure, shortened: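 Annealed labelled Pu27 (1.5 μM) was preincubated with 10 μM agent or 5% DMSO for 1 h at 25 °C. […] Complexes were resolved on 5% native PAGE in 0.5× TBE at 4 °C, 150 V. Inhibition was taken against the no-compound complex band (set as 100%); three runs, Hill-fit IC50.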

Raji [10] = assay: Induction of apoptosis in human Raji cells assessed as late apoptotic cells at 0.5 uM after 48 hrs by Annexin V-FITC/propidium iodide staining based flow cytometry (reference value: 0.1%); assay type: functional
Procedure, shortened: (§2)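 RAJI cells exposed to compound or control medium for 12 or 48 h were washed in PBS and resuspended in binding buffer. They were stained with FITC annexin V and PI for 15 min in the dark, and fluorescence was measured by flow cytometry.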

Raji [11] = assay: Cell cycle arrest in human Raji cells assessed as accumulation at G2/M phase after 6 hrs by propidium iodide staining based flow cytometry (reference value: 24.4%); assay type: functional
[12] = Stabilization of c-Myc Pu27 G-quadruplex DNA (unknown origin) assessed as induction of parallel G-quadruplex formation in absence of K+ ions by CD spectroscopic analysis
Procedure, shortened: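 CD spectra: Pu27 at 5 μM in 10 mM Tris-HCl pH 7.4 without or with 100 mM KCl, annealed 95 °C 5 min, slow-cooled, kept at 4 °C overnight, with ligand. Scanned 230–400 in a 4 mm quartz cuvette, 1 nm bandwidth and step, 0.5 s/point; buffer baseline subtracted.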

Homo sapiens [13] = species: Homo sapiens; assay: Stabilization of c-Myc G-quadruplex DNA in human Raji cells assessed as decrease in amplification of exon-1 after 12 hrs by RT-PCR method; assay type: cell-based
Procedure, shortened: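 Exon-specific assay: RAJI and CA46 cells exposed to various ligand concentrations for 12 h; total RNA (2 μg) reverse-transcribed with oligo dT18 and M-MLV (42 °C 1 h). c-MYC exon 1 and exon 2, NM23-H2 and β-actin amplified by real-time PCR, products run on 1% agarose; untreated cells as control; three repeats, two-tailed unpaired t test.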

Homo sapiens [14] = species: Homo sapiens; assay: Effect on c-Myc DNA translocated chromosome product in human CA46 cells assessed as decrease in amplification of exon-2 up to 4 uM after 12 hrs by RT-PCR method; assay type: cell-based
Procedure, shortened: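 RAJI cells, which retain NHE III1, and CA46 cells, which lack NHE III1 and the P1/P2 promoters, were exposed to graded compound concentrations for 12 h. Total RNA (2 μg) was reverse-transcribed with oligo dT18 and M-MLV. c-MYC exons 1 and 2, NM23-H2 and β-actin were amplified by real-time PCR against untreated cells. Three repeats were done; two-tailed unpaired t-test.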

Homo sapiens [15] = species: Homo sapiens; assay: Inhibition of NM23-H2 binding to c-Myc G-quadruplex DNA in human Raji cells up to 4 uM after 6 hrs by ChIP-PCR method; assay type: cell-based
U-266 = assay: Antiproliferative activity against human U266B1 cells after 12 hrs by MTT assay; assay type: functional, cell-based; details: U-266, 12 h
Procedure, shortened: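 RAJI, CCRF-CEM and U266B1 cells were seeded at 5 × 10^3 cells per well and exposed to compound for 12 h, with a DMSO vehicle control. MTT at 0.5 mg/mL was added for 4 h at 37 °C, then lysis solution overnight at 37 °C, and A570 was read. Assays were run in triplicate. IC50 was taken from the percentage survival relative to the negative control.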

Raji [16] = assay: Cell cycle arrest in human Raji cells assessed as accumulation at G0/G1 phase after 6 hrs by propidium iodide staining based flow cytometry (reference value: 38.5%); assay type: functional
Raji [17] = assay: Induction of apoptosis in human Raji cells assessed as early apoptotic cells at 1 uM after 48 hrs by Annexin V-FITC/propidium iodide staining based flow cytometry (reference value: 1.8%); assay type: functional; procedure, shortened: as §2
Raji [18] = assay: Induction of apoptosis in human Raji cells assessed as downregulation of CDK4 expression after 12 hrs by Western blot method; assay type: functional, cell-based; procedure, shortened: as §1

- Selectivity ratio [3]: 8
- ΔTm [4]: 26.6 °C
- IC50 [9]: 1.56 µM
- Activity [12]: Active
Compound: CN(C)CCCNc1c2ccccc2nc2c1oc1ccc(OCC3CCN(C)CC3)cc12
- Activity (Homo sapiens [1]): Tde
- Activity (Raji [2]): inactive
- Activity (Raji [5]): Active
- Activity (Raji [6]): 57.1%
- Activity (Raji [7]): 56.3%
- T/C (Raji [8]): 33.3%
- Activity (Raji [10]): 0.7%
- Activity (Raji [11]): 26.8%
- Activity (Homo sapiens [13]): Dose-dependent effect
- Activity (Homo sapiens [14]): inactive
- Activity (Homo sapiens [15]): Active
- IC50 (U-266): 23 µM
- Activity (Raji [16]): 50.2%
- Activity (Raji [17]): 52.9%
- Activity (Raji [18]): Dose-dependent effect

Source: ChEMBL document CHEMBL4011629, “New Disubstituted Quindoline Derivatives Inhibiting Burkitt's Lymphoma Cell Proliferation by Impeding c-MYC Transcription” (J Med Chem, 2017)
